In ChEMBL document CHEMBL2401703, “Synthesis of pyrazolo[1,5-a][1,3,5]triazine derivatives as inhibitors of thymidine phosphorylase” (Eur J Med Chem, 2013):
Active and inactive are the calls of the source. The calls are words filed in the database; no cut-off is given here.

Tests used:
Thymidine phosphorylase = Thymidine phosphorylase (Escherichia coli K-12, UniProt P07650); assay: Inhibition of recombinant Escherichia coli thymidine phosphorylase using thymidine as substrate by UV-spectrophotometric analysis
[1] = target: Thymidine phosphorylase (Escherichia coli K-12) (UniProt P07650); assay: Inhibition of recombinant Escherichia coli thymidine phosphorylase using thymidine as substrate at 50 uM by UV-spectrophotometric analysis relative to control
Summary of the method: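 TP (1.5 U/ml stock in pH 7.0 phosphate buffer) mixed with compound in DMSO (DMSO alone as blank) and thymidine (5 mM stock, 200 µl into 1 ml total) in pH 7.4 phosphate buffer. Absorbance decrease at 290 nm read at 4, 8, 12, 16 and 20 min. Velocity taken from the slope of a linear fit. Percent inhibition calculated versus the blank.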

[2] = target: Thymidine phosphorylase (Escherichia coli K-12) (UniProt P07650); assay: Non-competitive inhibition of recombinant Escherichia coli thymidine phosphorylase using thymidine as substrate at 0.01 to 0.2 uM by Lineweaver-burk plot analysis
[3] = target: Thymidine phosphorylase (Escherichia coli K-12) (UniProt P07650); assay: Ratio of 7-deazaxanthine IC50 to compound IC50 for recombinant Escherichia coli thymidine phosphorylase

Chain of Thymidine phosphorylase (Escherichia coli K-12) (P07650 whole entry, looked up): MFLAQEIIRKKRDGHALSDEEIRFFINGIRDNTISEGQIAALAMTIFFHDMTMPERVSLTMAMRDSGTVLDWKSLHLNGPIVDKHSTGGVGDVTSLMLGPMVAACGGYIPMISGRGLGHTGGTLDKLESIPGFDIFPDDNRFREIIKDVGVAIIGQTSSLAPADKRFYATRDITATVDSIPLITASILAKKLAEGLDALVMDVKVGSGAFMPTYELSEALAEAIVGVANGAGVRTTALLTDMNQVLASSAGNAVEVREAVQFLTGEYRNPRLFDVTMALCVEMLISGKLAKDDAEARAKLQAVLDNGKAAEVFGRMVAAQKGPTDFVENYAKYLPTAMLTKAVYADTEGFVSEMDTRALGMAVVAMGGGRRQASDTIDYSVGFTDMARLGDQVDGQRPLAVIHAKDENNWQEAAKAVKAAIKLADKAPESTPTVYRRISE
Chain of Thymidine phosphorylase (P07650 whole entry): as the sequence (P07650 whole entry, looked up) above

In the case of `O=c1[nH]c(=S)[nH]c2c(-c3ccc(Cl)cc3)cnn12`, the IC50 (Thymidine phosphorylase) is reported as 0.54 µM and the inhibition [1] is reported as 50%.
Work on `O=c1[nH]c(=S)[nH]c2cc(-c3ccc(C(F)(F)F)cc3)nn12` yielded an IC50 (Thymidine phosphorylase) of 9.9 µM and an inhibition [1] of 50%.
In the case of `O=c1[nH]c(=S)[nH]c2cc(-c3ccc(F)cc3)nn12`, the IC50 (Thymidine phosphorylase) is reported as 41.7 µM and the inhibition [1] is reported as 50%.
`O=c1[nH]c(=O)n2ncc(-c3ccc(Br)cc3)c2[nH]1` was tested, and the inhibition [1] was under 50%.
In the case of `COc1ccc(-c2cc3[nH]c(=O)[nH]c(=O)n3n2)cc1`, the inhibition [1] is reported as under 50%.
Molecule `Cc1cnn2c(=O)[nH]c(=S)[nH]c12` has an IC50 (Thymidine phosphorylase) of 87.3 µM and an inhibition [1] of under 50%.
In the case of `O=c1[nH]c(=S)[nH]c2c(-c3ccc(S(F)(F)(F)(F)F)cc3)cnn12`, the inhibition [2] is reported as “Active”, the Ratio IC50 [3] is reported as 800 and the IC50 (Thymidine phosphorylase) is reported as 0.04 µM.
`O=c1[nH]c(=S)[nH]c2cc(C(F)(F)F)nn12` was tested, and the IC50 (Thymidine phosphorylase) was 32.6 µM and the inhibition [1] was 50%.
`CC(C)(C)c1ccc(-c2cnn3c(=O)[nH]c(=S)[nH]c23)cc1` gave an IC50 (Thymidine phosphorylase) of 5.6 µM and an inhibition [1] of 50%.
For `O=c1[nH]c(=O)n2nc(-c3ccc(Br)cc3)cc2[nH]1`, the inhibition [1] was under 50%.
In the case of `O=c1[nH]c(=S)[nH]c2c(-c3ccc([N+](=O)[O-])cc3)cnn12`, the IC50 (Thymidine phosphorylase) is reported as 0.58 µM.
With `Cc1ccc(-c2cc3[nH]c(=S)[nH]c(=O)n3n2)cc1` the IC50 (Thymidine phosphorylase) was 19.3 µM and the inhibition [1] was 50%.
For `O=c1[nH]c(=O)n2ncc(-c3ccccc3)c2[nH]1`, the inhibition [1] was under 50%.
In the case of `O=c1[nH]c(=O)n2ncc(-c3ccc(F)cc3)c2[nH]1`, the inhibition [1] is reported as under 50%.
Work on `COc1ccc(-c2cnn3c(=O)[nH]c(=O)[nH]c23)cc1` yielded an inhibition [1] of under 50%.
`O=c1[nH]c(=O)n2ncc(-c3ccc(Cl)cc3)c2[nH]1` was tested, and the inhibition [1] was under 50%.
In the case of `O=c1[nH]c(=O)n2nc(-c3ccccc3)cc2[nH]1`, the inhibition [1] is reported as under 50%.
`O=c1[nH]c(=O)n2nccc2[nH]1` gave an inhibition [1] of under 50%.
`O=c1[nH]c(=S)[nH]c2ccnn12` gave an IC50 (Thymidine phosphorylase) of 68.2 µM and an inhibition [1] of under 50%.
`O=c1[nH]c(=S)[nH]c2c(-c3ccc(F)cc3)cnn12` gave an IC50 (Thymidine phosphorylase) of 10.5 µM and an inhibition [1] of 50%.
`Cc1ccc(-c2cnn3c(=O)[nH]c(=O)[nH]c23)cc1` showed an inhibition [1] of under 50%.
In the case of `O=c1[nH]c(=S)[nH]c2c(-c3ccc(C(F)(F)F)cc3)cnn12`, the IC50 (Thymidine phosphorylase) is reported as 0.24 µM and the inhibition [1] is reported as 50%.
With `Cc1ccc(-c2cc3[nH]c(=O)[nH]c(=O)n3n2)cc1` the inhibition [1] was under 50%.
With `O=c1[nH]c(=O)n2nc(C(F)(F)F)cc2[nH]1` the inhibition [1] was under 50%.
In the case of `O=c1[nH]c(=S)[nH]c2cc(-c3ccc(Cl)cc3)nn12`, the IC50 (Thymidine phosphorylase) is reported as 33.5 µM and the inhibition [1] is reported as 50%.
`O=c1[nH]c(=S)[nH]c2c(-c3ccc(I)cc3)cnn12` gave a Ratio IC50 [3] of 150 and an IC50 (Thymidine phosphorylase) of 0.21 µM.
Work on `CCOc1ccc(-c2cnn3c(=O)[nH]c(=S)[nH]c23)cc1` yielded an IC50 (Thymidine phosphorylase) of 15.5 µM.
Molecule `O=c1[nH]c(=O)n2ncc(I)c2[nH]1` has an inhibition [1] of under 50%.
`COc1ccc(-c2cc3[nH]c(=S)[nH]c(=O)n3n2)cc1` gave an IC50 (Thymidine phosphorylase) of 28.4 µM and an inhibition [1] of 50%.
Molecule `O=c1[nH]c(=O)n2ncc(-c3ccc(C(F)(F)F)cc3)c2[nH]1` has an inhibition [1] of under 50%.
`O=c1[nH]c(=O)n2nc(-c3ccc(Cl)cc3)cc2[nH]1` showed an inhibition [1] of under 50%.
For `O=c1[nH]c(=O)n2nc(-c3ccc(F)cc3)cc2[nH]1`, the inhibition [1] was under 50%.
`Cc1cc2[nH]c(=O)[nH]c(=O)n2n1` showed an inhibition [1] of under 50%.
In the case of `Cc1cc2[nH]c(=S)[nH]c(=O)n2n1`, the IC50 (Thymidine phosphorylase) is reported as 79.4 µM and the inhibition [1] is reported as under 50%.
In the case of `O=c1[nH]c(=S)[nH]c2c(-c3ccc(Br)cc3)cnn12`, the IC50 (Thymidine phosphorylase) is reported as 0.63 µM and the inhibition [1] is reported as 50%.
Molecule `O=c1[nH]c(=S)[nH]c2cc(-c3ccc(Br)cc3)nn12` has an IC50 (Thymidine phosphorylase) of 34.9 µM and an inhibition [1] of 50%.
Work on `O=c1[nH]c(=O)n2ncc(Cl)c2[nH]1` yielded an inhibition [1] of under 50%.
`Cc1cnn2c(=O)[nH]c(=O)[nH]c12` was tested, and the inhibition [1] was under 50%.
Work on `O=c1[nH]c(=O)n2ncc(Br)c2[nH]1` yielded an inhibition [1] of under 50%.
`CC(C)(C)c1ccc(-c2cc3[nH]c(=O)[nH]c(=O)n3n2)cc1` gave an inhibition [1] of under 50%.
`O=c1[nH]c(=O)n2nc(-c3ccc(C(F)(F)F)cc3)cc2[nH]1` was tested, and the inhibition [1] was under 50%.
With `COc1ccc(-c2cnn3c(=O)[nH]c(=S)[nH]c23)cc1` the IC50 (Thymidine phosphorylase) was 39.7 µM and the inhibition [1] was 50%.
In the case of `O=c1[nH]c(=S)[nH]c2c(Br)cnn12`, the IC50 (Thymidine phosphorylase) is reported as 44.4 µM and the inhibition [1] is reported as 50%.
Work on `O=c1[nH]c(=S)[nH]c2c(-c3ccccc3)cnn12` yielded an IC50 (Thymidine phosphorylase) of 26.3 µM and an inhibition [1] of 50%.
In the case of `O=c1[nH]c(=S)[nH]c2c(I)cnn12`, the IC50 (Thymidine phosphorylase) is reported as 20.8 µM and the inhibition [1] is reported as 50%.
For `O=c1[nH]c(=S)[nH]c2c(Cl)cnn12`, the IC50 (Thymidine phosphorylase) was 27.6 µM and the inhibition [1] was 50%.
`CC(C)(C)c1cc2[nH]c(=O)[nH]c(=O)n2n1` was tested, and the inhibition [1] was under 50%.
With `CC(C)(C)c1ccc(-c2cc3[nH]c(=S)[nH]c(=O)n3n2)cc1` the IC50 (Thymidine phosphorylase) was 6.6 µM and the inhibition [1] was 50%.
With `CC(C)(C)c1cc2[nH]c(=S)[nH]c(=O)n2n1` the IC50 (Thymidine phosphorylase) was 29.1 µM and the inhibition [1] was 50%.
With `CC(C)(C)c1ccc(-c2cnn3c(=O)[nH]c(=O)[nH]c23)cc1` the inhibition [1] was under 50%.
For `Cc1ccc(-c2cnn3c(=O)[nH]c(=S)[nH]c23)cc1`, the IC50 (Thymidine phosphorylase) was 1.7 µM and the inhibition [1] was 50%.
